10 molecules from ChEMBL document CHEMBL1142887, “N-Phenyl-N'-(2-chloroethyl)ureas (CEU) as potential antineoplastic agents. Part 2: role of omega-hydroxyl group in the covalent binding to beta-tubulin” (2007) can be followed below.

The subject of experiment [1] is M21 (human). Description: Induction of apoptosis in M21 cells at 1.2 uM.
For experiment [2], the system named is M21 (human). Description: Induction of apoptosis in M21 cells at 4 uM.
Experiment [3] concerns M21 (human). The experiment can be described thus: Induction of apoptosis in M21 cells at 10 uM.
Experiment [4] has as its system M21 (human). Description: Cell cycle arrest by accumulation at S phase in M21 cells at 10 uM.
The test system of experiment [5] is M21 (human). Description: Cell cycle arrest in M21 cells by accumulation at S phase at 1.2 uM.
Experiment [6] concerns M21 (human). The experiment can be described thus: Cell cycle arrest in M21 cells by accumulation at G0/G1 phase at 4 uM.
Experiment [7] has as its system M21 (human). Description: Cell cycle arrest in M21 cells by accumulation at G2/M phase at 1.2 uM.
Experiment [8] concerns M21 (human). Description: Cell cycle arrest by accumulation at G0/G1 phase in M21 cells at 10 uM.
The subject of experiment [9] is M21 (human). The experiment can be described thus: Cell cycle arrest by accumulation at G2/M phase in M21 cells at 4 uM.
In experiment [10] the test system is M21 (human). The experiment can be described thus: Cell cycle arrest in M21 cells by accumulation at S phase at 4 uM.
Experiment [11] concerns M21 (human). The experiment can be described thus: Cell cycle arrest in M21 cells by accumulation at G0/G1 phase at 1.2 uM.
For the next experiment, the system named is M21. The experiment can be described thus: Growth inhibition of M21 cells after 48 hrs. In kind it is functional. The following applies: Homo sapiens, M21, 48 h. The procedure, abridged: (§1)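 NCI screening protocol. Cells in high-glucose DMEM with 5% bovine calf serum preincubated 24 h at 37 °C, 5% CO₂, then exposed 48 h to drug, final 10 to 0.3 µM (DMSO below 0.5%). TCA fixation, sulforhodamine B staining, absorbance at 585 nm against a plate fixed on treatment day to give growth inhibition and GI50. At least two experiments in triplicate.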

The test system of another experiment is HT-29. The experiment can be described thus: Growth inhibition of HT29 cells after 48 hrs. In kind it is functional. The following applies: Homo sapiens, HT-29, 48 h. The procedure, abridged: as §1
For the next experiment, the system named is MCF7. Description: Growth inhibition of MCF7 cells after 48 hrs. In kind it is functional. The following applies: Homo sapiens, MCF7, 48 h. In a few lines: as §1
In a further experiment the test system is MDA-MB-231. Description: Alkylation of beta-tubulin in MDA-MB-231 cells at 5 uM by electrophoretic mobility shift assay after 48 hrs. In kind it is cell-based. Conditions: Homo sapiens.
In experiment [12] the test system is M21 (human). The experiment can be described thus: Cell cycle arrest in M21 cells by accumulation at G0/G1 phase at 25 uM.
Experiment [13] concerns M21 (human). The experiment can be described thus: Cell cycle arrest by accumulation at G0/G1 phase in M21 cells at 3 uM.
A further experiment concerns HT-1080. Description: Cell cycle arrest by accumulation at G2/M phase in HT1080 cells at 10 uM. It counts as functional, Homo sapiens. The procedure, abridged:
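HT 1080 cells incubated with drug (dissolved in DMSO, 0.5% final DMSO in medium; DMSO control). Cells harvested, fixed in ice-cold ethanol, and 5 × 10⁵ cells per sample stained with propidium iodide 50 µg/mL plus RNase A 40 U/mL for 30 min at room temperature. Flow cytometry gave % apoptotic cells and % G0/G1, S and G2/M populations.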

Experiment [14] deals with M21 (human). The experiment can be described thus: Cell cycle arrest in M21 cells by accumulation at S phase at 25 uM.
For experiment [15], the system named is M21 (human). Description: Cell cycle arrest by accumulation at S phase in M21 cells at 3 uM.
The test system of experiment [16] is M21 (human). The experiment can be described thus: Cell cycle arrest by accumulation at G2/M phase in M21 cells at 3 uM.
The test system of experiment [17] is M21 (human). Description: Induction of apoptosis in M21 cells at 25 uM.
Experiment [18] has as its system M21 (human). The experiment can be described thus: Induction of apoptosis in M21 cells at 3 uM.
The test system of experiment [19] is M21 (human). The experiment can be described thus: Cell cycle arrest in M21 cells by accumulation at G2/M phase at 25 uM.

Some results are limits rather than exact numbers.

`O=C(NCCCl)Nc1cccc(CCCCCO)c1`: the Activity is reported as 7.58% in the experiment on M21 (human) [1]; 9.83% with M21 (human) [2]; 10.71% in the experiment on M21 (human) [3]; 12.11% in the experiment on M21 (human) [4]; 16.65% with M21 (human) [5]; 7.57% in the experiment with M21 (human) [6]. Further, the Activity in the experiment on M21 (human) [7] was 21.82%; in the experiment on M21 (human) [8], 5.9%; in the experiment on M21 (human) [9] it was 70.24%; with M21 (human) [10] it was 12.12%; in the experiment on M21 (human) [11], 54.35%.
What is called GI50 is the concentration giving 50% growth inhibition. Lower therefore signals more potent growth inhibition. As to `CCCCCCc1cccc(NC(=O)NCCCl)c1`, the GI50 in the experiment with M21, in the experiment with HT-29 and with MCF7 was 1000 nM in each case.
Regarding `COCc1cccc(NC(=O)NCCCl)c1`, the 50% growth inhibitory concentration (GI50) with M21, with HT-29 and in the experiment with MCF7 was above 10000 nM throughout.
`CCCCCCCc1cccc(NC(=O)NCCCl)c1`: the GI50 with M21 was found to be 1000 nM; with HT-29, 1000 nM; with MCF7, 2000 nM.
As to `COCCCCc1cccc(NC(=O)NCCCl)c1`, the GI50 in the experiment on M21 came out at 2000 nM; with HT-29, 1000 nM; in the experiment on MCF7 it was 3000 nM.
As to `COCCCCCc1cccc(NC(=O)NCCCl)c1`, the Activity was 81% with MDA-MB-231; 9.02% with M21 (human) [3]; 14.37% with M21 (human) [4]; 6.74% in the experiment on M21 (human) [12]; 31.28% in the experiment on M21 (human) [13]; 68.57% with HT-1080. Also, the Activity is 7.52% in the experiment with M21 (human) [8]; 13.79% in the experiment with M21 (human) [14]; 19.98% in the experiment with M21 (human) [15]; 40.22% in the experiment with M21 (human) [16]; 8.63% with M21 (human) [17]; 8.5% with M21 (human) [18]. This molecule yielded an Activity in the experiment on M21 (human) [19] of 70.84%. Further, the GI50 with MCF7 stood at 1000 nM.
On to `COc1cccc(NC(=O)NCCCl)c1`, for which the 50% growth inhibitory concentration (GI50) with M21, in the experiment with HT-29 and with MCF7 was above 10000 nM in each case.
As to `COCCc1cccc(NC(=O)NCCCl)c1`, the GI50 in the experiment on M21 is 6000 nM; with HT-29 it was 4000 nM; in the experiment on MCF7, 14000 nM.
As to `CCCCCc1cccc(NC(=O)NCCCl)c1`, the Activity came out at 90% in the experiment with MDA-MB-231; 8.59% in the experiment on M21 (human) [3]; 13.28% in the experiment with M21 (human) [4]; 8.75% in the experiment on M21 (human) [12]; 15.06% in the experiment on M21 (human) [13]; 68.06% with HT-1080. In addition, the Activity in the experiment on M21 (human) [8] came out at 7.85%; with M21 (human) [14] it was 15.23%; in the experiment with M21 (human) [15], 17.75%; in the experiment with M21 (human) [16], 60.78%; in the experiment on M21 (human) [17], 7.84%; in the experiment on M21 (human) [18], 6.16%. For the same molecule, the Activity with M21 (human) [19] was determined as 68.48%. The same molecule had a GI50 with MCF7 of 1000 nM.
Consider `COCCCc1cccc(NC(=O)NCCCl)c1`, for which the GI50 in the experiment on M21 was 5000 nM; with HT-29 it was 4000 nM; in the experiment with MCF7, above 10000 nM.
